Series [1] deals with SARS-CoV-2. The experiment in a line: Antiviral activity against SARS-CoV-2 infected in Vero E6 cells assessed as viral RNA level measured after 48 hrs by RT-PCR analysis. In kind it is functional, organism-based. Particulars: Severe acute respiratory syndrome coronavirus 2, Vero C1008, 48 h.
Series [2] deals with SARS-CoV-2. The experiment in a line: Antiviral activity against SARS-CoV-2 infected in Vero E6 cells assessed as virus-induced cytopathic effect at 40 uM measured after 48 hrs by CCK-8 assay. Format: functional, organism-based. The following applies: Severe acute respiratory syndrome coronavirus 2. On the technique in general: Damage to the host cells serves as the signal in cytopathic effect assays.

Series [3] can be described thus: Toxicity in mouse assessed as death at 230 mg/kg, po measured after 12 days. The following applies: in vivo, 288 h, time 12 day. In kind it is organism-based. In short, it runs like this:
(§1)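 Male and female mice (25 g; n = 8 per group; vehicle-control and test groups) were fasted overnight. Compounds were given as sulfate salts in physiological saline, intragastrically at 230 mg/kg twice a day; controls received saline. Survival was followed by day post dosing, in a double-dose acute toxicity assay.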

Series [4] is described as follows: Toxicity in mouse assessed as death at 230 mg/kg, po measured after 7 days. In kind it is organism-based. Particulars: in vivo, 168 h, time 7 day. In short, it runs like this: as §1
Series [5] can be described thus: Toxicity in mouse assessed as death at 230 mg/kg, po measured after 9 days. In kind it is organism-based. The following applies: in vivo, 216 h, time 9 day. Summed up: as §1
Series [6] relates to SARS-CoV-2. The experiment in a line: Antiviral activity against SARS-CoV-2 infected in Vero E6 cells assessed as virus-induced cytopathic effect at 5 uM measured after 48 hrs by CCK-8 assay. Particulars: Severe acute respiratory syndrome coronavirus 2. Format: functional, organism-based.

Among the data in ChEMBL document CHEMBL5143543, “Synthesis and evaluation of enantiomers of hydroxychloroquine against SARS-CoV-2 in vitro” (Bioorg Med Chem, 2022) are EC50 and Activity values, retold here.

The structures appear in SMILES notation. The source made the active and inactive calls. The rule behind the calls is not given here.

A word on the EC50: it is the concentration that produces a half-maximal response. Regarding `CCN(CCO)CCC[C@H](C)Nc1ccnc2cc(Cl)ccc12.O=S(=O)(O)O`, the EC50 in the series on SARS-CoV-2 [1] turned out to be 3.05 µM. The result in the series with SARS-CoV-2 [2] was Active. Moreover, the Activity entry in series [3] is “Non-Toxic”.

With `CCN(CCO)CCCC(C)Nc1ccnc2cc(Cl)ccc12.O=S(=O)(O)O` (racemic) [HYDROXYCHLOROQUINE SULFATE], in series [4], the Activity entry is listed as “Toxic”. Moreover, in the series with SARS-CoV-2 [1], the concentration giving a half-maximal response (EC50) stood at 5.09 µM. For the same molecule, in the series on SARS-CoV-2 [2], the outcome was Active.

Take `CCN(CCO)CCC[C@@H](C)Nc1ccnc2cc(Cl)ccc12.O=S(=O)(O)O`: the EC50 with SARS-CoV-2 [1] came to 5.38 µM. For the same molecule, the outcome with SARS-CoV-2 [2] was Active. The Activity entry in series [5] was “Toxic”.

As for `CCC(CC)COC(=O)[C@H](C)N[P@](=O)(OC[C@H]1O[C@@](C#N)(c2ccc3c(N)ncnn23)[C@H](O)[C@@H]1O)Oc1ccccc1`, the outcome in the series with SARS-CoV-2 [6] was Active.
